# ARNT-TACC3 inh: disruptors of ARNT/TACC3 protein interaction, primary screen, biochemical, AlphaScreen, single concentration; Transforming acidic coiled-coil-containing protein 3 (Homo sapiens), Q9Y6A5; AlphaScreen His-ARNT PAS-B/GST-TACC3 binding, luminescence; TACC3 fragment carries E629A point mutation; inhibition, % at 9.99 µM; 0.66% of 390,000 active; AID 623870, 2012;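 active = mean inhibition of replicates at least 50% and at least half of replicates each reaching 50%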
# ABHD4 inh: ABHD4 inhibitors, primary screen, biochemical, fluorescence polarization, mouse | (Lyso)-N-acylphosphatidylethanolamine lipase (Mus musculus), Q8VD66 | purified mABHD4, FP-Rh probe fluorescence polarization | inhibition, % at 8.92 µM | 0.54% of 370,000 active;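 active = inhibition exceeding the mean over every tested compound plus 3 SD, cut at about 30% in these data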
# Target sequence (Q8VD66 whole entry, looked up): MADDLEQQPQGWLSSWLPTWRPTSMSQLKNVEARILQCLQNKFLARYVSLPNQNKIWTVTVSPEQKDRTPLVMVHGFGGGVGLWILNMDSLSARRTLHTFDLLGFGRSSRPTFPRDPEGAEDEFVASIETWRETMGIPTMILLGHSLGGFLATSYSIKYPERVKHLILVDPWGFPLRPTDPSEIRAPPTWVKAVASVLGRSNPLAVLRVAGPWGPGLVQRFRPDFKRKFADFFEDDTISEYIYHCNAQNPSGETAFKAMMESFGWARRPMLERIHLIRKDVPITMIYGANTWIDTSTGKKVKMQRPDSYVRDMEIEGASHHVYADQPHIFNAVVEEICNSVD
#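 Material: mouse ABHD4 enzyme, wild type; Benchmarks: S159A mutant high control, sample median low control; Buffer or medium: HEPES pH 7.0, NaCl, Pluronic buffer; Signal: fluorescence polarization; Read-out: percent inhibition of probe binding, normalized to plate controls; Timing: pre-incubation 45 min, probe exposure 60 min, at 25 °C; Dosing: 8.92 µM, single dose.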
# HTRA1 inhibitor: HTRA1 serine protease inhibitors, primary screen, biochemical, fluorescence polarization, HTS; 0.5% of 340,000 active; AID 504803, 2011; inhibition, % at 5.96 µM; recombinant HTRA1, FP-rhodamine activity-based probe; in the data active = inhibition above about 36%
# SIAE inh: human SIAE inhibitors, primary screen, biochemical, fluorescence polarization, FP-Rh probe, 1536-well HTS | Sialate O-acetylesterase (Homo sapiens), Q9HAT2 | SIAE FP-Rh probe binding | inhibition, % at 9.66 µM | 0.69% of 370,000 active | AID 1053197, 2014;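 active = inhibition above a cutoff: mean of compounds within the control limits plus 3 SD of those, cut at about 17% in these data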
# TCR-CD3 inh: inhibitors of human TCR-CD3 interaction, primary screen, biochemical, fluorescence, TAMRA-labeled TCR probe; T-cell receptor (TCR); inhibition, % at 9.4 µM; 0.37% of 360,000 active; AID 651800, 2012; in the data active = inhibition above about 19%;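 note: recombinant mutant TCR 2C K166C tagged with TAMRA read by polarization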
# A number is an active result; – = inactive; · = no result given; + = active, no number. An excerpt weighted towards active compounds, which were near 1.8% of everything screened.
SMILES,ARNT-TACC3 inh,ABHD4 inh,HTRA1 inhibitor,SIAE inh,TCR-CD3 inh
COc1ccc(NC(=O)Nc2ccc3c(c2)C(=O)N([C@@H](C)CO)C[C@@H](C)[C@H](CN(C)Cc2ccccc2)O3)cc1,–,·,·,·,·
Cc1c(C)c2c(OCC(=O)N3CCC(C(=O)NCC(C)C)CC3)cc3c(c2oc1=O)CCC(C)(C)O3,·,·,–,·,·
C(=N\c1nccs1)/c1c[nH]c2ccccc12,40,–,–,–,–
C[C@@H]1CCCCO[C@H](CN(C)S(=O)(=O)c2cccs2)[C@@H](C)CN([C@@H](C)CO)C(=O)c2cc(NS(C)(=O)=O)ccc2O1,+,·,·,·,·
C[C@@H]1CN([C@@H](C)CO)C(=O)c2cccc(NS(=O)(=O)c3cccs3)c2O[C@@H]1CN(C)Cc1ccccc1,–,·,·,·,·
COC(=O)c1cccc(-c2ccc(C(c3c(C)[nH][nH]c3=O)c3c(C)[nH][nH]c3=O)o2)c1,64,–,–,–,–
C[C@H](CO)N1C[C@H](C)[C@H](CN(C)Cc2cccnc2)Oc2cc(C#CC3CCCCC3)ccc2S1(=O)=O,–,·,·,·,·
CCOC(=O)C(NC(=O)Nc1ccc(F)cc1F)(Oc1ccc(F)cc1)C(F)(F)F (stereo unspecified),–,–,–,–,–
O=C(Cc1ccccc1)N1CC[C@@H]2[C@H](CO)Nc3ccc(Br)cc3[C@@H]21,–,·,·,·,·
CC(C)NC(=O)Nc1ccc2c(c1)C(=O)N([C@@H](C)CO)C[C@@H](C)[C@H](CN(C)C(=O)C1CCCCC1)OCCCC[C@H](C)O2,45.8,·,·,·,·
COc1ccc(C(=O)NC(=S)NNC(=O)c2cnccn2)cc1,59,–,–,–,–
Cc1noc(C)c1S(=O)(=O)Nc1ccc2c(c1)C(=O)N([C@@H](C)CO)C[C@@H](C)[C@H](CN(C)S(=O)(=O)c1cn(C)cn1)OCCCC[C@@H](C)O2,–,·,·,·,·
Cc1cc(-c2c(C)[nH]n(-c3ccc(Cl)cc3)c2=O)n[nH]1,57,–,–,–,–
CC(=O)N(NC(=O)c1ccccc1Cl)C1CC(=O)N(c2ccc(C)cc2)C1=O (stereo unspecified),46.6,–,–,–,–
Cc1nnc2sc(SCC(=O)Nc3ccc(Br)cc3)nn2c1=O,74,–,–,–,–
COc1cc(/C=C2/NC(=O)N(c3cccc(Cl)c3)C2=O)ccc1O,·,–,–,–,–
CCCC#Cc1ccc2c(c1)O[C@H](CN(C)C(=O)Nc1ccc(OC)cc1)[C@@H](C)CN([C@@H](C)CO)S2(=O)=O,–,·,·,·,·
NC(=O)c1ccc(NCC2CCCO2)c([N+](=O)[O-])c1 (stereo unspecified),–,–,–,–,–
CS(=O)(=O)c1ccccc1-c1nnc(NC(=O)Cc2ccccc2)o1,62,–,–,–,–
CCCOc1ccc(Cc2nn3c(=O)/c(=C/c4ccco4)sc3nc2=O)cc1,31.9,–,–,–,–
O=C(Nc1nnc(-c2ccc(Br)cc2)o1)C1=COCCO1,–,–,–,–,–
Cc1cc(NC(=O)NCc2ccccc2)c(=O)n(Cc2ccc(F)cc2)c1,47.6,–,–,–,–
COc1ccc(Cn2c(O)c(C=Nc3ccc(OC)cc3)c3ccccc3c2=O)cc1,–,–,–,–,–
Nc1ccc(NC(=O)c2ccc(C(=O)Nc3ccc(N)cc3)cc2)cc1,–,–,–,–,–
CO[C@H]1CN(C)C(=O)c2cc(NC(C)=O)ccc2OC[C@H](C)N(C(=O)Cc2cccnc2)C[C@H]1C,–,·,·,·,·
SMILES,ARNT-TACC3 inh,ABHD4 inh,HTRA1 inhibitor,SIAE inh,TCR-CD3 inh
COc1cccc(N=C(N)N=C(N)N)c1,–,–,–,–,–
CO[C@@H]1CN(C)C(=O)c2ccc(NS(=O)(=O)c3ccc(C)cc3)cc2OC[C@@H](C)N(Cc2ccccn2)C[C@H]1C,+,·,·,·,·
Cc1ccc(S(=O)(=O)N(C)C[C@@H]2OCCCC[C@@H](C)Oc3ccc(NC(=O)CCC(F)(F)F)cc3C(=O)N([C@H](C)CO)C[C@@H]2C)cc1,–,·,·,·,·
C[C@H]1CN([C@@H](C)CO)S(=O)(=O)c2ccc(-c3cccc(C(=O)N(C)C)c3)cc2O[C@@H]1CN(C)C(=O)Nc1ccc(F)cc1,–,·,·,·,·
CC1Oc2cc3oc4c(O)c(O)ccc4c(=O)c3c(O)c2C1(C)C (stereo unspecified),–,·,72,·,·
CCNc1nc(NCC)nc(C(=O)NN)n1,75,–,–,–,–
CC(=NNC(N)=O)C1=C(O)C(C(C)C)NC1=O (stereo unspecified),59.8,–,–,–,–
COc1ccc(CSc2cccc3cccnc23)cc1[N+](=O)[O-],45,–,–,–,–
Cc1[nH]n(-c2ccc(Cl)cc2)c(=O)c1/C=N/c1nnc(-c2ccccc2)s1,+,–,–,–,–
C[C@H](CO)N1C[C@H](C)[C@H](CN(C)C)Oc2ccc(NC(=O)Nc3ccc(F)cc3)cc2C1=O,46,·,·,·,·
CNC[C@@H]1Oc2cc(C#Cc3ccccn3)ccc2S(=O)(=O)N([C@H](C)CO)C[C@H]1C,46,·,·,·,·
COc1cc(C(=O)NC(=S)NNC(=O)c2cnccn2)cc(OC)c1OC,65,–,–,–,–
Cc1ccc(S(=O)(=O)N(C)C[C@@H]2Oc3ccc(NS(=O)(=O)c4ccccc4)cc3C(=O)N([C@@H](C)CO)C[C@H]2C)cc1,–,·,·,·,·
CN(c1ccccc1)S(=O)(=O)c1ccc(NC(=O)c2ccc(-c3ccccc3)cc2)cc1,–,–,–,–,63.0
COc1ccc(NC(=O)C[C@H]2CC[C@H]3[C@@H](COc4ccc(NC(C)=O)cc4C(=O)N3C)O2)cc1,–,·,·,·,·
CC=Cc1ccc2n(c1=O)C[C@H]1[C@H](CO)[C@@H](C(=O)NCCC)[C@@H]2N1C(=O)C1CC1 (mixture of isomers),–,·,·,·,·
COCC(=O)Nc1ccc2c(c1)C(=O)N(C)[C@H]1CC[C@H](CC(=O)NCc3cccc(F)c3)O[C@H]1CO2,–,·,·,·,·
Cc1noc(C)c1S(=O)(=O)Nc1ccc2c(c1)C(=O)N([C@@H](C)CO)C[C@H](C)[C@H](CN(C)C(=O)CCCN(C)C)OCCCC[C@H](C)O2,–,·,·,·,·
Cc1cc[n+](C(C)C(=O)c2ccc(Cl)cc2)cc1 (stereo unspecified),56,–,–,–,–
Cc1noc(C)c1NC(=O)N(C)C[C@@H]1Oc2c(NC(=O)c3ccc(-c4nccs4)cc3)cccc2C(=O)N([C@H](C)CO)C[C@H]1C,31,·,·,·,·
COc1ccc(-c2nnc(NC(=O)C3=COCCO3)o2)cc1,46.3,–,–,–,–
Oc1ccccc1C=NCCN1CCN(CCN=Cc2ccccc2O)C1c1ccccc1O (stereo unspecified),71.3,–,–,–,–
CC1(C)SC(=S)N(/N=C/c2cccnc2)C1N(O)C(=O)Nc1ccccc1 (stereo unspecified),–,–,–,–,–
O=C(O[C@@H]1OC2COC(=O)c3cc(O)c(O)c(O)c3-c3c(cc(O)c(O)c3O)C(=O)O[C@@H]([C@H]1O)[C@@H]2O)c1cc(O)c(O)c(O)c1,–,·,41,·,·
CN(C)CCN(C(=O)c1ccc2c(c1)OCCO2)c1nc2ccc(Cl)cc2s1,46,–,–,–,–
CCCCCNC(=O)C(c1cc2ccccc2o1)n1c(=O)c(-c2ccco2)nc2ccccc21 (stereo unspecified),·,–,·,–,–
O=C(O)C1Cc2[nH]cnc2C(c2cccc([N+](=O)[O-])c2)N1 (stereo unspecified),–,–,–,–,–
CC(C)NC(=O)N(C)C[C@@H]1Oc2c(NC(=O)Nc3ccccc3)cccc2C(=O)N([C@@H](C)CO)C[C@H]1C,–,·,·,·,·
